From ChEMBL document CHEMBL3352313 (J Med Chem, 2014)

What was measured:
[1] = biological target: T1, Muscarinic acetylcholine receptor M5 (Homo sapiens, UniProt P08912); experiment: Positive allosteric modulator activity at human muscarinic acetylcholine receptor subtype 5 expressed in CHO cells by calcium mobilization assay; assay type: functional, cell-based; conditions: read-out: EC50
T1 sequence (P08912 whole entry): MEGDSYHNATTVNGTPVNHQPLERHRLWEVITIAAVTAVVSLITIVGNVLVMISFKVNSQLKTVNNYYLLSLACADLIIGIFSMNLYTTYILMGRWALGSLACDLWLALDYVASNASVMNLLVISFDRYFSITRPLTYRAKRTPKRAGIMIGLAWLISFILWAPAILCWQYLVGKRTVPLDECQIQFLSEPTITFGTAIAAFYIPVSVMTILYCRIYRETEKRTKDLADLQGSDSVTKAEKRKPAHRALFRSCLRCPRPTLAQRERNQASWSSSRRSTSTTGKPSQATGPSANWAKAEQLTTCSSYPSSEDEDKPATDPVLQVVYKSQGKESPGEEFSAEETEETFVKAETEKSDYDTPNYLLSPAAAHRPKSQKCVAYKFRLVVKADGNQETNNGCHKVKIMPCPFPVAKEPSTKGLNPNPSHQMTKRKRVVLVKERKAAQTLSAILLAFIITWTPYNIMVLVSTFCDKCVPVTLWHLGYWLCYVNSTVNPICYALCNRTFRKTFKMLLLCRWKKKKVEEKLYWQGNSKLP

[2] = biological target: T2, Muscarinic acetylcholine receptor M4 (Homo sapiens, UniProt P08173); experiment: Activity at human muscarinic acetylcholine receptor subtype 4 expressed in CHO cells co-transfected with chimeric Gqi5 by calcium mobilization assay; assay type: functional, cell-based
T2 sequence (P08173 whole entry): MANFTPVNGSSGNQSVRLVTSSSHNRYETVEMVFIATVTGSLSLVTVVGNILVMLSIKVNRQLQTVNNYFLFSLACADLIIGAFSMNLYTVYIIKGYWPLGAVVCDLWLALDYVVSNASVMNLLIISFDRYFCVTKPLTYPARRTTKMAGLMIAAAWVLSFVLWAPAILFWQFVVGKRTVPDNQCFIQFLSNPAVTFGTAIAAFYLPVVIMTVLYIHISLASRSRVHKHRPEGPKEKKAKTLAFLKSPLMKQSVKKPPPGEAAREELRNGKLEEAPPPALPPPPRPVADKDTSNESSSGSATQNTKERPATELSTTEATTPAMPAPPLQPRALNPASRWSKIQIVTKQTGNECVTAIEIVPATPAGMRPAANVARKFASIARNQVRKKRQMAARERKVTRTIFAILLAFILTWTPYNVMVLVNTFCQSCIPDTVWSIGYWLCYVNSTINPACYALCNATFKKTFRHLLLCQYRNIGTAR
Summary of the method: (§1)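 Muscarinic subtype selectivity by fluorescence calcium mobilization in highly expressing CHO lines with similar receptor levels; Gi/o-coupled M2 and M4 cells co-transfected with chimeric Gqi5 to couple to Ca2+ mobilization. Read-outs are PAM EC50 and ACh max response. Mean ± SEM of at least three independent determinations.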

[3] = biological target: T3, Muscarinic acetylcholine receptor M2 (Homo sapiens, UniProt P08172); experiment: Activity at human muscarinic acetylcholine receptor subtype 2 expressed in CHO cells co-transfected with chimeric Gqi5 by calcium mobilization assay; assay type: functional, cell-based; summary of the method: as §1
T3 sequence (P08172 whole entry): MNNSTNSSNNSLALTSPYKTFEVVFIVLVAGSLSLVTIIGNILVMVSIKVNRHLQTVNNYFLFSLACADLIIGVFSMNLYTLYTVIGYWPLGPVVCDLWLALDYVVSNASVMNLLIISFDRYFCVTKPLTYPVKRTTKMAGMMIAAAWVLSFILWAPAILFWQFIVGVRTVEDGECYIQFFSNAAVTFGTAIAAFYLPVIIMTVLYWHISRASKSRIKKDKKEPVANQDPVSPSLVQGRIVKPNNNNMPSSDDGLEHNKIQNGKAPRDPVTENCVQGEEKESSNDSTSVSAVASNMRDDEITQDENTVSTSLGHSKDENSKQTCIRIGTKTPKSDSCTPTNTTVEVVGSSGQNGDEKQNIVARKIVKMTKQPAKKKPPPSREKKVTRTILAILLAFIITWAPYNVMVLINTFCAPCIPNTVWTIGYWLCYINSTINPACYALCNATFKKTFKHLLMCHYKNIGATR

[4] = biological target: T4, Muscarinic acetylcholine receptor M1 (Homo sapiens, UniProt P11229); experiment: Activity at human muscarinic acetylcholine receptor subtype 1 expressed in CHO cells by calcium mobilization assay; assay type: functional, cell-based; summary of the method: as §1
T4 sequence (P11229 whole entry): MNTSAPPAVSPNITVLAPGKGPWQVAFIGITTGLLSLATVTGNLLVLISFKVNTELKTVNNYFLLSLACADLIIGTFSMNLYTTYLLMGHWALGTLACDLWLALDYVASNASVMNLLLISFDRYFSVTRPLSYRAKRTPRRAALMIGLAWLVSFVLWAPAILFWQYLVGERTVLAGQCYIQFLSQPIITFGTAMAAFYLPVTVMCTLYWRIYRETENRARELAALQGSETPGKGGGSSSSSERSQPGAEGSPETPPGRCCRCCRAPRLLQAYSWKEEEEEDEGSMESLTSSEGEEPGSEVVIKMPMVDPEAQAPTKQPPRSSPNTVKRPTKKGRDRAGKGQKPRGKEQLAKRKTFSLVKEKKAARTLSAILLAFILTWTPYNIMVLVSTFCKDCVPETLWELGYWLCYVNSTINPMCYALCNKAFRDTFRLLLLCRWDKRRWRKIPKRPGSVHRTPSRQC

Homo sapiens = species on record: Homo sapiens; experiment: Selectivity index, ratio of EC50 for human muscarinic acetylcholine receptor subtype 1 to EC50 for human muscarinic acetylcholine receptor subtype 5
[5] = biological target: T5, Muscarinic acetylcholine receptor M1 (Homo sapiens) (UniProt P11229); experiment: Activity at human muscarinic acetylcholine receptor subtype 1 expressed in CHO cells by calcium mobilization assay relative to acetylcholine; assay type: functional, cell-based; summary of the method: as §1
T5 sequence (whole entry): T4 sequence (P11229 whole entry)

[6] = biological target: Cannabinoid receptor 1 (Homo sapiens) (UniProt P21554); experiment: Displacement of radioligand from human CB1 receptor at 10 uM
Summary of the method: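 Pan Labs lead profiling radioligand binding battery of 68 GPCRs, ion channels and transporters, with test compound present at 10 μM.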

Plasma = experiment: Fraction unbound in rat plasma at 5 uM incubated for 4 hrs at 37 degC by equilibrium dialysis based LC/MS/MS analysis; assay type: ADME, cell-free
Summary of the method: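 Fraction unbound measured in rat and human plasma and in rat brain homogenate.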

[7] = Plasma clearance in Sprague-Dawley rat 1 mg/kg, iv administered as single dose by LC/MS/MS utilizing electrospray ionization method; assay type: ADME, organism-based; design: dose 1 mg/kg, route intravenous

Chain of Cannabinoid receptor 1 (Homo sapiens) (P21554 whole entry): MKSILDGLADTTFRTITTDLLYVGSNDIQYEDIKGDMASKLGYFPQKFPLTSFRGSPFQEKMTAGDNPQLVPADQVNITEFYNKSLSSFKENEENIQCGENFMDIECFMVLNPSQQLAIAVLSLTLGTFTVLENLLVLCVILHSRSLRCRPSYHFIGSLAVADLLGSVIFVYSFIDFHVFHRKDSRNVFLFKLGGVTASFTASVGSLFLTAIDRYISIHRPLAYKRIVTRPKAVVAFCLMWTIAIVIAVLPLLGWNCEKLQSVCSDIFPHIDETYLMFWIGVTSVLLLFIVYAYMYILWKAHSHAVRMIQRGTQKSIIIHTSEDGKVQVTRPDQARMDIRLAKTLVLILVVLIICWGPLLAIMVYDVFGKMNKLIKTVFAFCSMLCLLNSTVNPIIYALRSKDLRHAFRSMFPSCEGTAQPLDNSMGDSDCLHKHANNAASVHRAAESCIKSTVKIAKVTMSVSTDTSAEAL

With `CCN(Cc1ccccc1C(F)(F)F)C(=O)C1CCN(S(=O)(=O)c2ccc3[nH]ncc3c2)CC1` the EC50 [1] was 0.19 µM, the EC50 [2] was over 30 µM and the EC50 [3] was over 30 µM. For the same molecule, the EC50 [4] was 5.4 µM, the Ratio EC50 (Homo sapiens) was over 10 and the %max [5] was 52%. For the same molecule, the inhibition [6] was 50%, the Fu (Plasma) was 0.014 and the clearance [7] was 66 mL/min/kg.
